Experiments:
[1] = target: Cannabinoid receptor 2 (Mus musculus, UniProt P47936); test: Displacement of [3H]CP-55940 from mouse CB2 receptor expressed in HEK293 cell membranes
Procedure, shortened: (§1)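 Competition binding against [3H]CP-55,940. CB1 came from rat brain membranes, and CB2 from membranes of HEK293 cells expressing mouse or human CB2. Curves were fitted by nonlinear regression to give IC50, and Ki was calculated from IC50. Each experiment was run in triplicate, and Ki values come from a single experiment.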

[2] = target: Cannabinoid receptor 2 (Homo sapiens, UniProt P34972); test: Displacement of [3H]CP-55940 from human CB2 receptor expressed in HEK293 cell membranes; procedure, shortened: as §1
[3] = target: Cannabinoid receptor 1 (Rattus norvegicus, UniProt P20272); test: Displacement of [3H]CP-55940 from CB1 receptor in rat brain; format: tissue-based; procedure, shortened: as §1
Cannabinoid receptor 1, sequence (P20272 whole entry): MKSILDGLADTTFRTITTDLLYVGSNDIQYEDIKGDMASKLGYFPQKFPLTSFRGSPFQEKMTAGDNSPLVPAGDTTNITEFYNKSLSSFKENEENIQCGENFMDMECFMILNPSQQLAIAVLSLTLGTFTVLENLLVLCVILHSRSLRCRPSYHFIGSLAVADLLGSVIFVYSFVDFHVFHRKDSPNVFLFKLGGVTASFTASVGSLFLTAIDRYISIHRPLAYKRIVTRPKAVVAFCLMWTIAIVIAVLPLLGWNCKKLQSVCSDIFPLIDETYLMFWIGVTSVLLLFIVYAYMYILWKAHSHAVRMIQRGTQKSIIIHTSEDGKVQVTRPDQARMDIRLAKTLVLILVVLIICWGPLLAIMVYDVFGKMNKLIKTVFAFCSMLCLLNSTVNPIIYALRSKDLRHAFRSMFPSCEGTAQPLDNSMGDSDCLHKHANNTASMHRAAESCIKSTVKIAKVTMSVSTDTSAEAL

Cannabinoid receptor 2 (Homo sapiens, UniProt P34972), sequence (P34972 whole entry): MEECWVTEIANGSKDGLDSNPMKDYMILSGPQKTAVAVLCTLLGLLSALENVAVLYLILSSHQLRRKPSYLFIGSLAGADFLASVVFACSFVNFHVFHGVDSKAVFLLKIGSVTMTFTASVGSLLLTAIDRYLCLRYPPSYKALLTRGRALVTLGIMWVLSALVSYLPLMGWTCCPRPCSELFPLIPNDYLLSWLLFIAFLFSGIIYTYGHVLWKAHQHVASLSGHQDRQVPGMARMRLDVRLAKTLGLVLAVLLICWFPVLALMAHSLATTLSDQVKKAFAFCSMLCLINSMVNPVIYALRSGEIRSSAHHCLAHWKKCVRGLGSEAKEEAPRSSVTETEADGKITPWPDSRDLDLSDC
Cannabinoid receptor 2 (Mus musculus, UniProt P47936), sequence (P47936 whole entry): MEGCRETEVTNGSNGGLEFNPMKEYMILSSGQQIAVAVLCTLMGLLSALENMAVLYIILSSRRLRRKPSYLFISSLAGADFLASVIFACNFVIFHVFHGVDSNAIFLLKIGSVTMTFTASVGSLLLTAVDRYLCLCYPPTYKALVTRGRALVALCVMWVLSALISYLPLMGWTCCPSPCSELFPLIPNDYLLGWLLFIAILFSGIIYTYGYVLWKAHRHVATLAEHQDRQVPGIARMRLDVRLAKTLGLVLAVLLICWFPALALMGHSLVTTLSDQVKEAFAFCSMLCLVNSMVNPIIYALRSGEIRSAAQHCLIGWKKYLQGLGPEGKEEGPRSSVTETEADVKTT

| Structure (SMILES) | Ki [1] | Ki ([2]; read-out: Ki) | Ki ([3]; read-out: Ki) | Ki [3] | Ki ([2]; hek293) |
| --- | --- | --- | --- | --- | --- |
| CC1(C)Oc2cc(CN3C4CC5CC3CC(C4)O5)cc(O)c2[C@@H]2C[C@H](O)CC[C@H]21 | 8.7 µM | 15 µM | 10 µM | – | – |
| CC1(C)Oc2cc(C(=O)NC3C4CC5CC(C4)CC3C5)cc(O)c2[C@@H]2C[C@@H](O)CC[C@H]21 (some centres undefined) | 3.7 µM | 15 µM | 100 µM | – | – |
| CC1(C)Oc2cc(C(=O)NC34CC5CC(CC(C5)C3)C4)cc(O)c2[C@@H]2C[C@@H](O)CC[C@H]21 | 7.5 µM | 35 µM | 375 µM | – | – |
| CC1(C)Oc2cc(C(=O)NC34CC5CC(CC(C5)C3)C4)cc(O)c2[C@@H]2C[C@H](O)CC[C@H]21 | 0.5 µM | 8.7 µM | 80 µM | – | – |
| CC1(C)Oc2cc(N3C4CC5CC3CC(C4)O5)cc(O)c2[C@@H]2C[C@H](O)CC[C@H]21 | 1.2 µM | 1.8 µM | 1.8 µM | – | – |
| CC1(C)Oc2cc(CNC3C4CC5CC(C4)CC3C5)cc(O)c2[C@@H]2C[C@H](O)CC[C@H]21 (some centres undefined) | 6.2 µM | 20 µM | 150 µM | – | – |
| CC1(C)Oc2cc(CNC34CC5CC(CC(C5)C3)C4)cc(O)c2[C@@H]2C[C@@H](O)CC[C@H]21 | 5 µM | 25 µM | 100 µM | – | – |
| CC1(C)Oc2cc(CNC34CC5CC(CC(C5)C3)C4)cc(O)c2[C@@H]2C[C@H](O)CC[C@H]21 | 0.5 µM | 10 µM | 150 µM | – | – |
| CC1(C)Oc2cc(C34CC5CC(CC(C5)O3)C4)cc(O)c2[C@@H]2C[C@@H](O)CC[C@H]21 | 0.54 µM | 1.3 µM | 0.55 µM | – | – |
| CC1(C)Oc2cc(C(=O)NC3C4CC5CC(C4)CC3C5)cc(O)c2[C@@H]2C[C@H](O)CC[C@H]21 (some centres undefined) | 1.2 µM | 2.7 µM | 15 µM | – | – |
| CC1(C)Oc2cc(C(=O)N3C4CC5CC3CC(C4)O5)cc(O)c2[C@@H]2C[C@H](O)CC[C@H]21 | 2.5 µM | 20 µM | – | Not Active | – |
| CC1(C)Oc2cc(N3C4CC5CC3CC(C4)O5)cc(O)c2[C@@H]2C[C@@H](O)CC[C@H]21 | 17 µM | 14.9 µM | 22.4 µM | – | – |
| CC1(C)Oc2cc(C(=O)N3C4CC5CC3CC(C4)O5)cc(O)c2[C@@H]2C[C@@H](O)CC[C@H]21 | 8.6 µM | 25 µM | – | Not Active | – |
| CC1(C)Oc2cc(CN3C4CC5CC3CC(C4)O5)cc(O)c2[C@@H]2C[C@@H](O)CC[C@H]21 | 7.5 µM | 5 µM | 125 µM | – | – |
| CC1(C)Oc2cc(CNC3C4CC5CC(C4)CC3C5)cc(O)c2[C@@H]2C[C@@H](O)CC[C@H]21 (some centres undefined) | 7.5 µM | 25 µM | – | Not Active | – |
| CC1(C)Oc2cc(C34CC5CC(CC(C5)O3)C4)cc(O)c2[C@@H]2C[C@H](O)CC[C@H]21 | 0.018 µM | 0.019 µM | 0.023 µM | – | – |
| CC1=CC[C@@H]2[C@@H](C1)c1c(O)cc(C34CC5CC(CC(C5)C3)C4)cc1OC2(C)C | – | – | – | – | Not Active |

Reference: ChEMBL document CHEMBL1212819, “Heteroadamantyl cannabinoids” (J Med Chem, 2010)
